Test results reported in paper PMC6500479 (Journal of controlled release : official journal of the …, 2019).
Bridges are numbered along the chain shown (N, C = ends). Where no end group is shown, it is not given here. FAM = carboxyfluorescein; Ahx = NCCCCCC(=O)O

What was measured:
[1] = test system: 4T1 mouse mammary carcinoma; assay: In vivo homing to 4T1 orthotopic breast tumors; conditions: 5 min, 15 min or 1 h after IV injection, IF
Procedure, shortened: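 4T1 tumors came from 1 × 10⁶ cells in 100 μL PBS injected into the mammary fat pad of female BALB/c mice. FAM-labelled test peptide was given IV, 100 μL of 1 mg/mL in PBS, and circulated 5 min, 15 min or 1 h before PBS perfusion. Fixed frozen sections were blocked in 1% BSA/0.1% Triton X-100 for 1 h at RT. Primaries (1:200) ran overnight at 4 °C, secondaries (1:200) 1 h at RT, with anti-CD31 for vessels. DAPI mounting, confocal imaging.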

[2] = test system: bovine serum albumin (BSA); assay: Binding to control protein BSA
macrophages = conditions: ref [22]; cited from earlier work

| Binding to BSA [2] | Substance | Accumulation in tumors over time [1] | Inhibition of FAM-CRV binding to macrophages (macrophages) |
| --- | --- | --- | --- |
| neither peptide bound | GGSGGSKG ({FAM-Ahx}-GGSGGSKG-OH) [FAM-GGS] | little accumulation in tumors |  |
|  | Biotinylated CRV: Biotinylated CRV (CRVLRSGSC; disulfide 1-9; also: biotin, position not given here) |  | inhibits the binding of FAM-CRV to macrophages |
